Holding throughout (format): functional
What all share (details): read-out: DIZ

Experiment [1] has as its system Escherichia coli. Nature of the experiment: Antimicrobial activity against Escherichia coli at 0.5 mg/ml by well plate method. In outline:
(§1)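 Agar well-plate diffusion against E. coli, B. subtilis and P. aeruginosa. Test compounds dissolved in DMSO at 1 and 0.5 mg/mL and placed in wells. Streptomycin was the reference drug. Read-out is the zone of inhibition.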

Experiment [2] deals with Bacillus subtilis. The experiment in a line: Antimicrobial activity against Bacillus subtilis at 0.5 mg/ml by well plate method. In outline:
as §1

Experiment [3] relates to Bacillus subtilis. Nature of the experiment: Antimicrobial activity against Bacillus subtilis at 1 mg/ml by well plate method. In outline:
as §1

Experiment [4] deals with Pseudomonas aeruginosa. The experiment in a line: Antimicrobial activity against Pseudomonas aeruginosa at 1 mg/ml by well plate method. The gist of the method: as §1
Experiment [5] relates to Escherichia coli. Nature of the experiment: Antimicrobial activity against Escherichia coli at 1 mg/ml by well plate method. The gist of the method:
as §1

Experiment [6] has as its system Pseudomonas aeruginosa. Nature of the experiment: Antimicrobial activity against Pseudomonas aeruginosa at 0.5 mg/ml by well plate method. The gist of the method: as §1
Experiment [7] concerns Candida albicans. The experiment in a line: Antimicrobial activity against Candida albicans at 1 mg/ml by well plate method. The gist of the method:
(§2)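 Fungal well-plate diffusion against Candida albicans, Aspergillus flavus and Chrysosporium keratinophilum. Compounds in DMSO at 1 and 0.5 mg/mL, with fluconazole as the reference drug. Activity scored as the zone of inhibition.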

For experiment [8], the system named is Aspergillus flavus. The experiment in a line: Antimicrobial activity against Aspergillus flavus at 0.5 mg/ml by well plate method. The gist of the method: as §2
The subject of experiment [9] is Aspergillus flavus. Nature of the experiment: Antimicrobial activity against Aspergillus flavus at 1 mg/ml by well plate method. The gist of the method:
as §2

For experiment [10], the system named is Candida albicans. Nature of the experiment: Antimicrobial activity against Candida albicans at 0.5 mg/ml by well plate method. In outline:
as §2

Experiment [11] concerns Chrysosporium keratinophilum. The experiment in a line: Antimicrobial activity against Chrysosporium keratinophilum at 0.5 mg/ml by well plate method. In outline: as §2
Experiment [12] deals with Chrysosporium keratinophilum. Nature of the experiment: Antimicrobial activity against Chrysosporium keratinophilum at 1 mg/ml by well plate method. The gist of the method:
as §2

Take `COc1ccc(-c2cn3nc(-c4ccc(N5CCN(C)CC5)c([N+](=O)[O-])c4)sc3n2)cc1`: the zone of inhibition at 500 µg/mL stood at 4 mm in experiment [1], 3 mm in experiment [2] and 3 mm in experiment [6]. Also, the zone of inhibition at 1000 µg/mL in experiment [3] worked out at 5 mm; in experiment [4], 5 mm; in experiment [5], 6 mm.
Take `COc1ccc(-c2cn3nc(-c4ccc(N(C)C)c([N+](=O)[O-])c4)sc3n2)cc1`: the zone of inhibition at 1000 µg/mL in experiment [7] came to 5 mm; in [3] it was 3 mm; in [4] it was 6 mm; in experiment [9] it was 4 mm; in experiment [5], 4 mm; in [12], 4 mm. For the same compound, the zone of inhibition at 500 µg/mL in [1] was determined as 3 mm; in [2] it was 2 mm; in experiment [8], 2 mm; in experiment [10] it was 3 mm; in [11], 2 mm; in experiment [6], 4 mm.
Turning to `COc1ccc(-c2cn3nc(-c4ccc(NCC5CCCO5)c([N+](=O)[O-])c4)sc3n2)cc1` (stereo not given), the zone of inhibition at 1000 µg/mL is 7 mm in experiment [7]; 10 mm in experiment [3]; 13 mm in [4]; 9 mm in experiment [9]; 13 mm in [5]; 8 mm in experiment [12]. Further, the zone of inhibition at 500 µg/mL amounted to 10 mm in experiment [1]; 8 mm in [2]; 6 mm in experiment [8]; 5 mm in [10]; 6 mm in experiment [11]; 9 mm in experiment [6].
On to `COc1ccc(-c2cn3nc(-c4ccc(NC5CCCCC5)c([N+](=O)[O-])c4)sc3n2)cc1`, for which the zone of inhibition at 1000 µg/mL in experiment [7] was found to be 9 mm; in experiment [3] it was 10 mm; in experiment [4], 9 mm; in experiment [9], 8 mm; in [5], 11 mm; in experiment [12] it was 7 mm. The zone of inhibition at 500 µg/mL was determined as 9 mm in experiment [1]; 7 mm in experiment [2]; 6 mm in experiment [8]; 7 mm in experiment [10]; 5 mm in [11]; 7 mm in experiment [6].
With `COc1ccc(-c2cn3nc(-c4ccc(NCc5ccc(F)cc5F)c([N+](=O)[O-])c4)sc3n2)cc1`, the zone of inhibition at 1000 µg/mL in experiment [7] came to 5 mm; in [3], 4 mm; in experiment [4], 4 mm; in [9] it was 6 mm; in experiment [5], 3 mm; in experiment [12] it was 8 mm. For the same compound, the zone of inhibition at 500 µg/mL in experiment [1] came to 1 mm; in [2], 2 mm; in experiment [8] it was 3 mm; in experiment [10] it was 3 mm; in experiment [11] it was 6 mm; in [6], 2 mm.
As to `COc1ccc(-c2cn3nc(-c4ccc(N5CCCC5)c([N+](=O)[O-])c4)sc3n2)cc1`, the zone of inhibition at 1000 µg/mL in [7] came to 7 mm; in [3], 9 mm; in experiment [4] it was 6 mm; in experiment [9], 7 mm; in experiment [5], 8 mm; in experiment [12], 6 mm. Besides, the zone of inhibition at 500 µg/mL in experiment [1] was determined as 5 mm; in experiment [2], 7 mm; in experiment [8] it was 5 mm; in [10] it was 5 mm; in experiment [11], 4 mm; in experiment [6] it was 4 mm.
Turning to `CCN(CC)c1ccc(-c2nn3cc(-c4ccc(OC)cc4)nc3s2)cc1[N+](=O)[O-]`, the zone of inhibition at 1000 µg/mL was found to be 6 mm in experiment [7]; 5 mm in experiment [3]; 3 mm in [4]; 5 mm in experiment [9]; 6 mm in experiment [5]; 5 mm in experiment [12]. The zone of inhibition at 500 µg/mL in experiment [1] worked out at 4 mm; in experiment [2], 3 mm; in [8] it was 3 mm; in experiment [10] it was 5 mm; in [11], 3 mm; in [6], 1 mm.
In the case of `CCCCNc1ccc(-c2nn3cc(-c4ccc(OC)cc4)nc3s2)cc1[N+](=O)[O-]`, the zone of inhibition at 1000 µg/mL was determined as 3 mm in experiment [7]; 6 mm in experiment [3]; 7 mm in [4]; 2 mm in experiment [9]; 5 mm in experiment [5]; 3 mm in experiment [12]. Further, the zone of inhibition at 500 µg/mL in experiment [1] came to 3 mm; in experiment [2], 4 mm; in experiment [10], 2 mm; in [11], 1 mm; in experiment [6], 5 mm.
As for `CN1CCN(c2ccc(-c3nnc(NC(=O)C(C)(C)C)s3)cc2[N+](=O)[O-])CC1`, the zone of inhibition at 1000 µg/mL in [7] was 4 mm; in experiment [3], 4 mm; in [4] it was 3 mm; in experiment [9] it was 3 mm; in experiment [5], 5 mm; in experiment [12] it was 4 mm. Further, the zone of inhibition at 500 µg/mL in experiment [1] came out at 3 mm; in experiment [2], 3 mm; in [10], 2 mm; in [11], 2 mm; in experiment [6], 2 mm.
For `CC(C)(C)C(=O)Nc1nnc(-c2ccc(NC3CCCCC3)c([N+](=O)[O-])c2)s1`, the zone of inhibition at 1000 µg/mL in [7] is 9 mm; in experiment [3] it was 8 mm; in experiment [4], 9 mm; in experiment [9] it was 7 mm; in experiment [5], 10 mm; in [12], 6 mm. The zone of inhibition at 500 µg/mL turned out to be 8 mm in [1]; 6 mm in experiment [2]; 5 mm in experiment [8]; 7 mm in [10]; 4 mm in [11]; 7 mm in experiment [6].
Regarding `CC(C)(C)C(=O)Nc1nnc(-c2ccc(NCc3ccc(F)cc3F)c([N+](=O)[O-])c2)s1`, the zone of inhibition at 1000 µg/mL in [7] is 5 mm; in experiment [3], 4 mm; in experiment [4] it was 4 mm; in experiment [9], 6 mm; in [5], 5 mm; in experiment [12], 7 mm. Further, the zone of inhibition at 500 µg/mL was 3 mm in experiment [1]; 2 mm in experiment [2]; 4 mm in experiment [8]; 3 mm in [10]; 5 mm in [11]; 2 mm in experiment [6].
On to `CC(C)(C)C(=O)Nc1nnc(-c2ccc(N3CCCC3)c([N+](=O)[O-])c2)s1`, for which the zone of inhibition at 1000 µg/mL in experiment [7] worked out at 6 mm; in [3] it was 3 mm; in experiment [4] it was 6 mm; in experiment [9], 6 mm; in [5] it was 5 mm; in experiment [12], 5 mm. The zone of inhibition at 500 µg/mL came to 3 mm in experiment [1]; 1 mm in experiment [2]; 4 mm in [8]; 5 mm in experiment [10]; 3 mm in [11]; 4 mm in experiment [6].
As for `CC(C)(C)C(=O)Nc1nnc(-c2ccc(Nc3ccc(F)cc3)c([N+](=O)[O-])c2)s1`, the zone of inhibition at 1000 µg/mL in experiment [7] is 4 mm; in [3], 5 mm; in experiment [4], 6 mm; in experiment [9] it was 3 mm; in experiment [5], 7 mm; in experiment [12], 5 mm. Further, the zone of inhibition at 500 µg/mL was determined as 5 mm in experiment [1]; 3 mm in [2]; 2 mm in [8]; 2 mm in experiment [10]; 4 mm in experiment [11]; 4 mm in [6].
Take `OC(Cn1cncn1)(Cn1cncn1)c1ccc(F)cc1F` [FLUCONAZOLE]: the zone of inhibition at 1000 µg/mL in experiment [7] is 22 mm; in [9], 13 mm; in experiment [12] it was 17 mm. Moreover, the zone of inhibition at 500 µg/mL in experiment [8] is 10 mm; in [10], 20 mm; in [11] it was 15 mm.
`CN[C@@H]1[C@H](O[C@H]2[C@H](O[C@H]3[C@H](O)[C@@H](O)[C@H](N=C(N)N)[C@@H](O)[C@@H]3N=C(N)N)O[C@@H](C)[C@]2(O)C=O)O[C@@H](CO)[C@H](O)[C@H]1O` [STREPTOMYCIN]: the zone of inhibition at 500 µg/mL in experiment [1] amounted to 17 mm; in experiment [2], 19 mm; in experiment [6], 15 mm. Further, the results for the zone of inhibition at 1000 µg/mL in experiment [3], in [4] and in experiment [5] were 22 mm, 19 mm and 19 mm, respectively.

For the origin of these results see ChEMBL document CHEMBL3097999, “Synthesis and biological evaluation of novel substituted 1,3,4-thiadiazole and 2,6-di aryl substituted imidazo [2,1-b] [1,3,4] thiadiazole derivatives” (2014).
